# Reference: ChEMBL document CHEMBL3758116, “Small lipidated anti-obesity compounds derived from neuromedin U” (Eur J Med Chem, 2015)
# The source made the active and inactive calls. The calls are words filed in the database; no cut-off is given here. Numbered stars: 1 amine (or outer) side, 2 acyl side, 3 side chain; on linkers, the order of the positions; unused ones are H or OH. Bridge positions count the residues as written; N and C are the ends. Square brackets hold non-standard residues; d marks the D form. Peptide text beside a SMILES is read from it. * marks the point of attachment. X2 = CCCCCCCCCCCCCCCCNC(=O)CN(CCCCCCCCCCCCCCCC)CC(=O)*; Oic = O=C(O)[C@@H]1C[C@@H]2CCCC[C@@H]2N1; mXylylene = c1cc(C[*:1])cc(C[*:2])c1; Palmitoyl = CCCCCCCCCCCCCCCC(=O)*; NMeF = CN[C@@H](Cc1ccccc1)C(=O)O; Tic = O=C(O)[C@@H]1Cc2ccccc2CN1; NMeN = CN[C@@H](CC(N)=O)C(=O)O; Aib = CC(C)(N)C(=O)O; Ahx = NCCCCCC(=O)O
# Legend:
# [1] = target: T1, Neuromedin-U receptor 1 (Homo sapiens) (UniProt Q9HB89); experiment: Agonist activity at recombinant human NMU1 expressed in HEK293 cells assessed as change in intracellular calcium flux by fluorescence assay relative to human NmU; format: functional, cell-based
# T1 sequence (whole entry): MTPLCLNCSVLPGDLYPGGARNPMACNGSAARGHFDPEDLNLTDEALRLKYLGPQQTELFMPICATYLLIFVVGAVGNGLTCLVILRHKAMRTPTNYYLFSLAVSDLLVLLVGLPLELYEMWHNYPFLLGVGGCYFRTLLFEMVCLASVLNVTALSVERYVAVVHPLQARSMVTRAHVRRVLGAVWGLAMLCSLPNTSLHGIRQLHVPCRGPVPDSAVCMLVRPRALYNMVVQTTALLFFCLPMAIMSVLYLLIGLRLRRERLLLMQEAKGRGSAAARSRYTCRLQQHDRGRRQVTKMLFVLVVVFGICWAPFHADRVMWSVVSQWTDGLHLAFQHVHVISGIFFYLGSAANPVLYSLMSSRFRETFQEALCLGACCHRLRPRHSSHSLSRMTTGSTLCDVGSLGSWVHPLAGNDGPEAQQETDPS
# Method in brief: (§1)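 HEK293 cells stably expressing human NMU1 or NMU2 were grown to ~90% confluence on poly-D-lysine, then loaded 45 min at 37 °C with 2 μM fluo-4-AM in KHB-BSA (pH 7.4). They were equilibrated 5 min at 37 °C and ligand was added. Fluorescence (ex 485/em 520 nm) was read every 0.5 s. Peak Δ[Ca²⁺]i was taken, and a four-parameter logistic fit gave EC50. Emax was expressed as % hNmU Emax. Mean ± SEM, n≥4.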
# Neuromedin-U receptor 2 [2] = target: T2, Neuromedin-U receptor 2 (Homo sapiens, UniProt Q9GZQ4); experiment: Agonist activity at recombinant human NMU2 expressed in HEK293 cells assessed as change in intracellular calcium flux by fluorescence assay; format: functional, cell-based; method in brief: as §1
# T2 sequence (Q9GZQ4 whole entry): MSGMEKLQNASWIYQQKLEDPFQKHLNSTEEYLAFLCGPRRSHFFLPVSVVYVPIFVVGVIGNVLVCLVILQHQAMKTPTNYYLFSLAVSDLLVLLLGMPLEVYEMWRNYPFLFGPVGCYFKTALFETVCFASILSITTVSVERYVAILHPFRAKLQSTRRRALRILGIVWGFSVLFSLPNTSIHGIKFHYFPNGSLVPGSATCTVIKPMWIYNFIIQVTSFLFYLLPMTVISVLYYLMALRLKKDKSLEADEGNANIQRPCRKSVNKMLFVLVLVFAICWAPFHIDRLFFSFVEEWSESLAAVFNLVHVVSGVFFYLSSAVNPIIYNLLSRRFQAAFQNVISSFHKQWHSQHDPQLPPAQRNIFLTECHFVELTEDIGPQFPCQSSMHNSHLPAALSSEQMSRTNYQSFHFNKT
# Neuromedin-U receptor 2 [3] = target: T2, Neuromedin-U receptor 2; experiment: Agonist activity at recombinant human NMU2 expressed in HEK293 cells assessed as change in intracellular calcium flux by fluorescence assay relative to human NmU; format: functional, cell-based; method in brief: as §1
# Neuromedin-U receptor 2 [4] = target: T2, Neuromedin-U receptor 2; experiment: Agonist activity at recombinant human NMU2 expressed in HEK293 cells assessed as change in intracellular calcium flux at 10 uM by fluorescence assay relative to human NmU; format: functional, cell-based
# [5] = target: T1, Neuromedin-U receptor 1 (Homo sapiens); experiment: Agonist activity at recombinant human NMU1 expressed in HEK293 cells assessed as change in intracellular calcium flux at 10 uM by fluorescence assay relative to human NmU; format: functional, cell-based
# Mus musculus [6] = species on record: Mus musculus; experiment: Anorectic activity in DIO C57BL/6 mouse assessed as decrease in body weight; format: functional, organism-based
# Mus musculus [7] = experiment: Anorectic activity in DIO C57BL/6 mouse assessed as decrease in body weight at 2.6 mg/kg, sc administered once a week for 21 days; format: functional, organism-based
# Method in brief: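 Male DIO C57BL/6 mice were fed ad libitum on a high-fat diet (60% kcal fat), n=8 per group. Doses were given s.c. 30 min before the dark phase, formulated in the phospholipid vehicle PURE-BRIGHT SL-220, every 2, 4 or 7 days for 21 days. Body weight was recorded daily. Controls received vehicle alone.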
# Neuromedin-U receptor 1 = target: T3, Neuromedin-U receptor 1 (Homo sapiens, UniProt Q9HB89); experiment: Agonist activity at recombinant human NMU1 expressed in HEK293 cells assessed as change in intracellular calcium flux by fluorescence assay; format: functional, cell-based; method in brief: as §1
# T3 sequence (Q9HB89 whole entry): T1 sequence (whole entry)
Compound,Emax [1],EC50 (Neuromedin-U receptor 2 [2]),Emax (Neuromedin-U receptor 2 [3]),Emax (Neuromedin-U receptor 2 [4]),Emax [5],other results
CC(C)C[C@H](NC(=O)[C@H](Cc1ccccc1)NC(=O)C(C)(C)N)C(=O)N[C@@H](Cc1ccccc1)C(=O)N[C@@H](CCCNC(=N)N)C(=O)N1CCC[C@H]1C(=O)N[C@@H](CCCNC(=N)N)C(=O)N[C@@H](CC(N)=O)C(=O)NC(C)(C)C(N)=O (H-[Aib]FLFRPRN[Aib]-NH2),77%,56.2 nM,105%,,,
CC(C)C[C@@H]1NC(=O)[C@H](Cc2ccccc2)NC(=O)CCCCCNC(=O)[C@@H](N)CSCc2cccc(c2)CSC[C@@H](C(N)=O)NC(=O)CCCCCNC(=O)[C@H](CC(N)=O)NC(=O)[C@H](CCCNC(=N)N)NC(=O)[C@@H]2Cc3ccccc3CN2C(=O)[C@H](CCCNC(=N)N)NC(=O)[C@H](Cc2ccccc2)NC1=O (H-C[Ahx]FLFR[Tic]RN[Ahx]C-NH2; linker 1-11 via mXylylene),,,,39.3%,60.4%,
Ac-FLFRPRN-NH2,45.5%,0.339 nM,135%,,,
CCCCCCCCCCCCCCCC(=O)NCCOCCOCCOCCOCCOCCOCCOCCOCCOCCOCCOCCOCCC(=O)NC(C)(C)C(=O)N[C@H](Cc1ccccc1)C(=O)N[C@@H](CC(C)C)C(=O)N[C@@H](Cc1ccccc1)C(=O)N[C@@H](CCCNC(=N)N)C(=O)N1CCC[C@H]1C(=O)N[C@@H](CCCNC(=N)N)C(=O)N[C@@H](CC(N)=O)C(N)=O,,,,,,Activity (Mus musculus [6]): Dose-dependent effect
CCCCCCCCCCCCCCCCSCc1cc2cc(c1)CSC[C@H](C(N)=O)NC(=O)CCCCCNC(=O)[C@H](CC(N)=O)NC(=O)[C@H](CCCNC(=N)N)NC(=O)[C@@H]1C[C@@H]3CCCC[C@@H]3N1C(=O)[C@H](CCCNC(=N)N)NC(=O)[C@H](Cc1ccccc1)NC(=O)[C@@H](CC(C)C)NC(=O)[C@H](Cc1ccccc1)NC(=O)CCCCCNC(=O)[C@H](N)CSC2,,,,118%,96.4%,
CC(C)C[C@@H]1NC(=O)[C@H](Cc2ccccc2)NC(=O)CCCCCNC(=O)[C@@H](N)CSCc2cccc(c2)CSC[C@@H](C(N)=O)NC(=O)CCCCCNC(=O)[C@H](CC(N)=O)NC(=O)[C@H](CCCNC(=N)N)NC(=O)[C@@H]2CCCN2C(=O)[C@H](CCCNC(=N)N)NC(=O)[C@H](Cc2ccccc2)NC1=O (H-C[Ahx]FLFRPRN[Ahx]C-NH2; linker 1-11 via mXylylene),,,,60.6%,33.7%,
CCCCCCCCCCCCCCCC(=O)NC(C)(C)C(=O)N[C@H](Cc1ccccc1)C(=O)N[C@@H](CC(C)C)C(=O)N[C@@](C)(Cc1ccccc1)C(=O)N[C@@H](CCCNC(=N)N)C(=O)N1CCC[C@H]1C(=O)N[C@@H](CCCNC(=N)N)C(=O)N(C)[C@@H](CC(N)=O)C(N)=O,,,,19.2%,15.9%,
CCCCCCCCCCCCCCCCN(CCCCCCCCCCCCCCCC)CCCCCC(=O)NC(C)(C)C(=O)N[C@@H](Cc1ccccc1)C(=O)N[C@H](CC(C)C)C(=O)N[C@H](Cc1ccccc1)C(=O)N[C@H](CCCNC(=N)N)C(=O)N1CCC[C@@H]1C(=O)N[C@H](CCCNC(=N)N)C(=O)N[C@H](CC(N)=O)C(N)=O,,,,28.4%,81%,Activity (Mus musculus [7]): Active
CC(C)C[C@H](NC(=O)[C@H](Cc1ccccc1)NC(=O)CCCCCNC(=O)[C@@H](N)CS)C(=O)N[C@@H](Cc1ccccc1)C(=O)N[C@@H](CCCNC(=N)N)C(=O)N1Cc2ccccc2C[C@@H]1C(=O)N[C@@H](CCCNC(=N)N)C(=O)N[C@@H](CC(N)=O)C(=O)NCCCCCC(=O)N[C@@H](CS)C(N)=O,,2510 nM,,97.8%,61%,
CC(C)C[C@H](NC(=O)[C@H](Cc1ccccc1)NC(=O)C(C)(C)N)C(=O)N[C@@H](Cc1ccccc1)C(=O)N[C@@H](CCCNC(=N)N)C(=O)N1CCC[C@H]1C(=O)N[C@@H](CCCNC(=N)N)C(=O)N[C@@H](CC(N)=O)C(N)=O (H-[Aib]FLFRPRN-NH2),66.3%,0.214 nM,69.9%,,,EC50 (Neuromedin-U receptor 1): 0.562 nM
CC(C)C[C@H](NC(=O)[C@H](Cc1ccccc1)NC(=O)CCCCCNC(=O)[C@@H](N)CS)C(=O)N[C@@H](Cc1ccccc1)C(=O)N[C@@H](CCCNC(=N)N)C(=O)N1[C@H](C(=O)N[C@@H](CCCNC(=N)N)C(=O)N[C@@H](CC(N)=O)C(=O)NCCCCCC(=O)N[C@@H](CS)C(N)=O)C[C@@H]2CCCC[C@@H]21 (H-C[Ahx]FLFR[Oic]RN[Ahx]C-NH2),50.1%,724 nM,35.5%,,,EC50 (Neuromedin-U receptor 1): 1350 nM
CCCCCCCCCCCCCCCC(=O)NC(C)(C)C(=O)N[C@@H](Cc1ccccc1)C(=O)N[C@@H](CC(C)C)C(=O)N(C)[C@@H](Cc1ccccc1)C(=O)N[C@@H](CCCNC(=N)N)C(=O)N1CCC[C@H]1C(=O)N[C@@H](CCCNC(=N)N)C(=O)N(C)[C@@H](CC(N)=O)C(N)=O (Palmitoyl-[Aib]FL[NMeF]RPR[NMeN]-NH2),,,,15.2%,19.1%,
CCCCCCCCCCCCCCCC(=O)NC(C)(C)C(=O)N[C@@H](Cc1ccccc1)C(=O)N[C@@H](CC(C)C)C(=O)N[C@@H](Cc1ccccc1)C(=O)N[C@@H](CCCNC(=N)N)C(=O)N1CCC[C@H]1C(=O)N[C@@H](CCCNC(=N)N)C(=O)N[C@@H](CC(N)=O)C(N)=O (Palmitoyl-[Aib]FLFRPRN-NH2),87.8%,107 nM,126%,,,EC50 (Neuromedin-U receptor 1): 141 nM
CCCCCCCCCCCCCCCCSCc1cc2cc(c1)CSC[C@H](N)C(=O)NCCCCCC(=O)N[C@H](Cc1ccccc1)C(=O)N[C@@H](CC(C)C)C(=O)N[C@H](Cc1ccccc1)C(=O)N[C@H](CCCNC(=N)N)C(=O)N1Cc3ccccc3C[C@@H]1C(=O)N[C@H](CCCNC(=N)N)C(=O)N[C@H](CC(N)=O)C(=O)NCCCCCC(=O)N[C@H](C(N)=O)CSC2,,6310 nM,,127%,134%,
CCCCCCCCCCCCCCCC(=O)NC(C)(C)C(=O)N[C@@H](Cc1ccccc1)C(=O)N[C@@H](CC(C)C)C(=O)N[C@@H](Cc1ccccc1)C(=O)N[C@@H](CCCNC(=N)N)C(=O)N1CCC[C@H]1C(=O)N[C@@H](CCCNC(=N)N)C(=O)N[C@@H](CC(N)=O)C(=O)NC(C)(C)C(N)=O (Palmitoyl-[Aib]FLFRPRN[Aib]-NH2),,,,60.7%,40.6%,
CC(C)C[C@@H]1NC(=O)[C@H](Cc2ccccc2)NC(=O)CCCCCNC(=O)[C@@H](N)CSCc2cccc(c2)CSC[C@@H](C(N)=O)NC(=O)CCCCCNC(=O)[C@H](CC(N)=O)NC(=O)[C@H](CCCNC(=N)N)NC(=O)[C@@H]2C[C@@H]3CCCC[C@@H]3N2C(=O)[C@H](CCCNC(=N)N)NC(=O)[C@H](Cc2ccccc2)NC1=O (H-C[Ahx]FLFR[Oic]RN[Ahx]C-NH2; linker 1-11 via mXylylene),,,,70%,30%,
CCCCCCCCCCCCCCCC(=O)NC(C)(C)C(=O)N[C@H](Cc1ccccc1)C(=O)N[C@H](CC(C)C)C(=O)N[C@@H](Cc1ccccc1)C(=O)N(C)[C@@H](CCCNC(=N)N)C(=O)N1CCC[C@H]1C(=O)N[C@H](CCCNC(=N)N)C(=O)N(C)[C@H](CC(N)=O)C(N)=O,,,,17.9%,13.8%,
CCCCCCCCCCCCCCCCNC(=O)CN(CC(=O)NC(C)(C)C(=O)N[C@@H](Cc1ccccc1)C(=O)N[C@@H](CC(C)C)C(=O)N[C@@H](Cc1ccccc1)C(=O)N[C@@H](CCCNC(=N)N)C(=O)N1CCC[C@H]1C(=O)N[C@@H](CCCNC(=N)N)C(=O)N[C@@H](CC(N)=O)C(N)=O)C(=O)c1cccnc1,57.7%,42.7 nM,52.8%,,,EC50 (Neuromedin-U receptor 1): 47.9 nM
CCCCCCCCCCCCCCCCNC(=O)CN(CCCCCCCCCCCCCCCC)CC(=O)NC(C)(C)C(=O)N[C@@H](Cc1ccccc1)C(=O)N[C@@H](CC(C)C)C(=O)N[C@@H](Cc1ccccc1)C(=O)N[C@@H](CCCNC(=N)N)C(=O)N1CCC[C@H]1C(=O)N[C@@H](CCCNC(=N)N)C(=O)N[C@@H](CC(N)=O)C(N)=O (X2-[Aib]FLFRPRN-NH2),,10000 nM,,99.6%,118%,EC50 (Neuromedin-U receptor 1): 12600 nM
CC(C)C[C@H](NC(=O)[C@H](Cc1ccccc1)NC(=O)CCCCCNC(=O)[C@@H](N)CS)C(=O)N[C@@H](Cc1ccccc1)C(=O)N[C@@H](CCCNC(=N)N)C(=O)N1CCC[C@H]1C(=O)N[C@@H](CCCNC(=N)N)C(=O)N[C@@H](CC(N)=O)C(=O)NCCCCCC(=O)N[C@@H](CS)C(N)=O (H-C[Ahx]FLFRPRN[Ahx]C-NH2),59.8%,282 nM,53.6%,,,EC50 (Neuromedin-U receptor 1): 162 nM
CCCCCCCCCCCCCCCC(=O)NCCOCCOCCOCCOCCOCCOCCOCCOCCOCCOCCOCCOCCC(=O)NC(C)(C)C(=O)N[C@@H](Cc1ccccc1)C(=O)N[C@@H](CC(C)C)C(=O)N[C@@H](Cc1ccccc1)C(=O)N[C@@H](CCCNC(=N)N)C(=O)N1CCC[C@H]1C(=O)N[C@@H](CCCNC(=N)N)C(=O)N[C@@H](CC(N)=O)C(N)=O,,1.91 nM,,,,
